According to PMC4166031 (Bioconjugate Chemistry, 2014):

Columns and labels:
[1] = Solution stability in the kit matrix by radio-HPLC; format: physicochemical; conditions: kit matrix (TPPTS, tricine, mannitol, succinate buffer); monitored by radio-HPLC for 6 h
[2] = test system: U87MG human glioma xenografts; assay: Biodistribution in athymic nude mice bearing U87MG glioma xenografts; format: in vivo
[3] = as above; format: in vivo; conditions: female, athymic nu/nu, mouse, iv, total radioactivity
[4] = test system: U87MG glioma xenografts; assay: SPECT/CT quantification of tumor uptake, U87MG glioma model; format: in vivo, athymic nude mice; conditions: ~37 MBq i.v., SPECT/CT at 60 min p.i.
Outline: (§1)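 Mice bearing U87MG glioma and MDA-MB-231 breast xenografts (4 weeks post-inoculation) got ~37 MBq 99mTc radiotracer (not HPLC-purified) in 0.1 mL saline by tail vein, under ~2.0% isoflurane. Multi-pinhole SPECT (75 projections over 30 min per frame, 2 frames), then CT at 45 kV, 500 μA. Tumors delineated on CT/SPECT; activity taken from a γ-counter-calibrated source standard curve, as %ID/cm3.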

[5] = SPECT/CT quantification of tumor uptake, MDA-MB-231 breast tumor model; format: in vivo, athymic nude mice; conditions: athymic nude, mouse, iv, 37 MBq, total radioactivity
Outline: as §1

[6] = 5 min p.i., U87MG glioma-bearing athymic nude mice

Structure (SMILES) | Time remained stable in the kit matrix postlabeling [1] | tissue uptake at 0.5 h ([3]; lungs, 0.1 MBq) [%ID/g] | tissue uptake at 1 h ([3]; lungs, 0.1 MBq) [%ID/g] | tissue uptake at 2 h ([3]; lungs, 0.1 MBq) [%ID/g] | tissue uptake at 0.5 h ([3]; muscle, 0.1 MBq) [%ID/g] | tissue uptake at 1 h ([3]; muscle, 0.1 MBq) [%ID/g] | tissue uptake at 2 h ([3]; muscle, 0.1 MBq) [%ID/g] | tissue uptake at 0.5 h ([3]; spleen, 0.1 MBq) [%ID/g] | tissue uptake at 1 h ([3]; spleen, 0.1 MBq) [%ID/g] | tissue uptake at 2 h ([3]; spleen, 0.1 MBq) [%ID/g] | tissue to tissue ratio at 0.5 h ([3]; tumor and blood, 0.1 MBq) | tissue to tissue ratio at 1 h ([3]; tumor and blood, 0.1 MBq) | tissue to tissue ratio at 2 h ([3]; tumor and blood, 0.1 MBq) | tissue to tissue ratio at 0.5 h ([3]; tumor and liver, 0.1 MBq) | tissue to tissue ratio at 1 h ([3]; tumor and liver, 0.1 MBq) | tissue to tissue ratio at 2 h ([3]; tumor and liver, 0.1 MBq) | tissue to tissue ratio at 0.5 h ([3]; tumor and lung) | tissue to tissue ratio at 1 h ([3]; tumor and lung) | tissue to tissue ratio at 2 h ([3]; tumor and lung) | tissue to tissue ratio at 0.5 h ([3]; tumor and muscle) | also measured
N=C(N)NCCC[C@@H]1NC(=O)[C@H](CCCCNC(=O)[C@H](CC(=O)O)NC(=O)[C@H](CC(=O)O)NC(=O)[C@H](CC(=O)O)NC(=O)CC[C@H](NC(=O)CCOCCOCCOCCOCCNC(=O)c2ccc(NN)nc2)C(=O)N[C@@H](CC(=O)O)C(=O)N[C@@H](CC(=O)O)C(=O)N[C@@H](CC(=O)O)C(=O)NCCCC[C@@H]2NC(=O)[C@@H](Cc3ccccc3)NC(=O)[C@H](CC(=O)O)NC(=O)CNC(=O)[C@H](CCCNC(=N)N)NC2=O)NC(=O)[C@@H](Cc2ccccc2)NC(=O)[C@H](CC(=O)O)NC(=O)CNC1=O [^99mTc-P6D-RGD2, [^99mTc(HYNIC-P6D-RGD2)(tricine)(TPPTS)], metal not drawn] | more than 6 h | 2.05 ± 0.28 | 1.85 ± 0.2 | 1.11 ± 0.42 | 1.79 ± 0.2 | 1.59 ± 0.25 | 0.79 ± 0.23 | 2.6 ± 0.37 | 2.58 ± 0.46 | 2.4 ± 0.37 | 2.5 ± 0.33 | 6.5 ± 0.58 | 6.98 ± 4.06 | 0.65 ± 0.15 | 0.87 ± 0.17 | 0.84 ± 0.18 | 1.19 ± 0.35 | 1.68 ± 0.1 | 2.41 ± 0.73 | 1.97 ± 0.53 | Initial blood radioactivity level, fold higher than ^99mTc-3P-RGD2 [2, 6]: ~3 ×; Initial blood radioactivity level, fold higher than ^99mTc-P6G-RGD2 [2, 6]: ~5 ×; Integrin αvβ3 specificity of tumor uptake (blocking experiment) ([2]; 60 min p.i., with/without coinjection of excess RGD2 (350 μg/mouse or 14 mg/kg)): integrin αvβ3-specific; tissue uptake at 1 h ([3]; blood, 14 mg/kg): 0.23 ± 0.01 %ID/g; tissue uptake at 1 h ([3]; brain, 14 mg/kg): 0.02 ± 0.01 %ID/g; tissue uptake at 1 h ([3]; eyes, 14 mg/kg): 0.23 ± 0.1 %ID/g; tissue uptake at 1 h ([3]; heart, 14 mg/kg): 0.2 ± 0.07 %ID/g; tissue uptake at 1 h ([3]; intestine, 14 mg/kg): 0.22 ± 0.11 %ID/g; tissue uptake at 1 h ([3]; kidneys, 14 mg/kg): 23.9 ± 3.61 %ID/g; tissue uptake at 1 h ([3]; liver, 14 mg/kg): 0.28 ± 0.04 %ID/g; tissue to tissue ratio at 1 h ([3]; tumor and lung, 14 mg/kg): 1.1 ± 0.13; tissue to tissue ratio at 1 h ([3]; tumor and muscle): 2 ± 0.36; tissue to tissue ratio at 2 h ([3]; tumor and muscle): 3.3 ± 1.24; tissue uptake at 0.5 h ([3]; tumor, 0.1 MBq): 2.85 ± 0.55 %ID/g; tissue uptake at 1 h ([3]; tumor, 0.1 MBq): 3.13 ± 0.47 %ID/g; tissue uptake at 2 h ([3]; tumor, 0.1 MBq): 2.45 ± 0.9 %ID/g
N=C(N)NCCC[C@@H]1NC(=O)[C@H](CCCCNC(=O)CNC(=O)CNC(=O)CNC(=O)CC[C@H](NC(=O)CCOCCOCCOCCOCCNC(=O)c2ccc(NN)nc2)C(=O)NCC(=O)NCC(=O)NCC(=O)NCCCC[C@@H]2NC(=O)[C@@H](Cc3ccccc3)NC(=O)[C@H](CC(=O)O)NC(=O)CNC(=O)[C@H](CCCNC(=N)N)NC2=O)NC(=O)[C@@H](Cc2ccccc2)NC(=O)[C@H](CC(=O)O)NC(=O)CNC1=O [^99mTc-P6G-RGD2, [^99mTc(HYNIC-P6G-RGD2)(tricine)(TPPTS)], metal not drawn] | more than 6 h | 4.38 ± 0.55 | 3.83 ± 0.56 | 2.81 ± 0.36 | 1.75 ± 0.24 | 1.68 ± 0.33 | 0.83 ± 0.11 | 3.08 ± 0.88 | 2.68 ± 0.57 | 2.31 ± 0.27 | 14.1 ± 1.25 | 15.6 ± 2.79 | 41.8 ± 5.13 | 2.95 ± 0.33 | 2.86 ± 0.3 | 3.21 ± 0.53 | 2.07 ± 0.15 | 2.35 ± 0.24 | 2.71 ± 0.12 | 5.04 ± 0.68 | Tumor uptake on the basis of SPECT quantification [4]: ~8.2 %ID/cm^3; tissue to tissue ratio at 1 h ([3]; tumor and muscle): 5.09 ± 0.51; tissue to tissue ratio at 2 h ([3]; tumor and muscle): 9.42 ± 1.25; tissue uptake at 0.5 h ([3]; tumor, 0.1 MBq): 8.85 ± 0.67 %ID/g; tissue uptake at 1 h ([3]; tumor, 0.1 MBq): 8.17 ± 1.1 %ID/g; tissue uptake at 2 h ([3]; tumor, 0.1 MBq): 7.82 ± 0.76 %ID/g; tissue uptake per volume at 1 h [5]: 3.5 %ID/mL
